This is a sample that favours compounds with a hit; in the whole collection about 2% have one here.
Ecoli rRNA inh: selective bacterial rRNA inhibition in E. coli; E. coli WT GFP vs humanized-ribosome RFP mutants, fluorescence, 24 h; stronger effect = lower value; DMSO median 0, no signal -100; GFP signal change (wild-type ribosome), % (test concentration not listed); 1.6% of 350,000 active; AID 720706;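 active means significant combined selectivity score with lowered wild-type GFP, culture density cut under 30%, mutant RFP and density less affected; inactive means any of these conditions unmet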
Xi reactivation: reactivates the inactive X chromosome in mouse fibroblasts; XiGFP mouse fibroblasts, % GFP-positive cells imaging, 3 d; cells co-treated with 5-aza-dC sensitizer; scaled so ellipticine positive control = 100%; activation, % at 7.58 µM; 0.055% of 360,000 active; AID 743238;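 active means mean normalized replicate activation at least 10% and every replicate at or above 10%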;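 further: 0% = median of on-plate neutral control wells and 100% = ellipticine 6 µM median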
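Schedule: 3 d treatment, 15 min room-temperature fixation; system: 68-5-11 XiGFP fibroblast line; buffer or medium: DMEM plus 5-aza-dC sensitizer; control set: ellipticine 6 µM positive control; compound: one concentration, pinned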
PglD inh: PglD (C. jejuni) enzyme inhibition; purified PglD enzyme, DTNB colorimetric CoA detection; inhibition, % at 12.5 µM; 0.098% of 360,000 active; AID 602405; in the data active means inhibition above about 16%, passing the limit was not always enough
E-selectin induc: induces E-selectin expression in human endothelial cells. P16581. HUVEC E-selectin immunofluorescence imaging; normalized: neutral wells 0, TNF-alpha wells 100. activation, % at 7.58 µM. 0.37% of 260,000 active. AID 686992;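 active means mean E-selectin-positive cell signal at least 10% of the positive control, reached in at least 60% of replicates, without over 20% cell loss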
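Test system – human umbilical vein endothelial cells (HUVEC), E-selectin induction · Input – 3,000 HUVEC seeded per well · Buffer or medium – EGM-2, gelatin · Compound dosing – single-point compound dose · Detection – immunofluorescence imaging · Measure – percent E-selectin-positive cells · Controls – TNF-alpha high, DMSO low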
RAD54 branch: inhibitors of human RAD54 branch migration; Q92698; RAD54 Holliday junction branch migration, FAM/BHQ fluorescence; inhibition, % at 10.4 µM; 0.14% of 360,000 active; AID 602329;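 active means mean normalized replicate activity at least 40 and at least half of replicates scoring 40 or more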;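 further: 0% = median of neutral control wells and 100% = median of positive control wells; inhibitors cause a drop in the FAM fluorescence signal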
RAD52 inh: blocks human RAD52 DNA annealing. recombinant RAD52 DNA annealing, FRET fluorescence. inhibition, % at 18.7 µM. 0.46% of 360,000 active;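 active means every replicate showing at least 50% inhibition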
Target sequence (P43351 whole entry, looked up): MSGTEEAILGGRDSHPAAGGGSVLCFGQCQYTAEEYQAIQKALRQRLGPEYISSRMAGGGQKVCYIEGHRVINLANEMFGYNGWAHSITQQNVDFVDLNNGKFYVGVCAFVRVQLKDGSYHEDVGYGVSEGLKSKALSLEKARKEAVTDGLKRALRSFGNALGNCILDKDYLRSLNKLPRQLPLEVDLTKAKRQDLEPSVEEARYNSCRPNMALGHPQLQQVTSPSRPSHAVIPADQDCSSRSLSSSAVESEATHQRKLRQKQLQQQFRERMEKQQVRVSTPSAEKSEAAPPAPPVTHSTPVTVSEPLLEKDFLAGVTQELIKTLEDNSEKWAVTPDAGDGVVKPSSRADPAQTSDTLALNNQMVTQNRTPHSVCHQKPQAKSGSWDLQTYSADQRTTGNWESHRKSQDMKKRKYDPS
DNA binder FP: DNA binding artifact in RAD52 counter-screen. shares compounds with RAD52 inh. Salmon sperm DNA/acridine orange FP displacement. AC50, µM. 8% of 1,000 active;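 active means fitted half-maximal concentration for signal loss at or below twice the highest dose tested, in every separate run, actives reach about 64 µM in these data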
* = called active by the depositor; ! = not active in a repeat.

`C/C=C/c1cnc2c(c1)C(=O)N([C@H](C)CO)C[C@@H](C)[C@H](CN(C)S(=O)(=O)c1ccc(C)cc1)O2` gave Ecoli rRNA inh -0.7, Xi reactivation -1.0, PglD inh 0.2, E-selectin induc 0.6, RAD54 branch -2.7 and RAD52 inh 6.7.
CCN(CC)CCCN(C(=O)c1ccc(Br)cc1)c1nc(-c2ccc(OC)cc2)cs1 was read as Ecoli rRNA inh -50.7, Xi reactivation 0.0, PglD inh 1.5, E-selectin induc 0.0, RAD54 branch 23.1, RAD52 inh 57.0* and DNA binder FP inactive.
`COc1ccc(C2=Nn3c(nnc3-c3ccccc3F)SC2)cc1OC1CCCC1` gave Ecoli rRNA inh -37.0, Xi reactivation 0.0, PglD inh -2.0, E-selectin induc -0.2, RAD54 branch 8.2, RAD52 inh -9.5 and DNA binder FP inactive.
For CCCCCc1ccc(OCCCC[n+]2cccc(C)c2)c(CCCCC)c1 the results were Ecoli rRNA inh -50.5, Xi reactivation 0.0, E-selectin induc -1.5, RAD52 inh 76.3* and DNA binder FP inactive.
Screening CCSc1ccc(-c2cc(NC=O)c3ncc(-c4cccc(C(=O)NCCN(C)C)c4)n3c2)cc1 returned Ecoli rRNA inh -33.4, Xi reactivation -0.1, PglD inh 0.7, E-selectin induc 0.1, RAD54 branch 9.8, RAD52 inh 65.8* and DNA binder FP inactive.
For CN(C)CCCNc1ccc(-c2n[nH]c(=O)c3ccccc23)cc1[N+](=O)[O-] the results were Xi reactivation 0.0, PglD inh 3.1, E-selectin induc 0.0, RAD54 branch 27.7, RAD52 inh 66.4* and DNA binder FP inactive.
Screening CN(C)CCNC(=O)c1cccc(-c2cnc3c(NC=O)cc(/C=C/c4ccccc4)cn23)c1 returned Ecoli rRNA inh 7.6, Xi reactivation 0.2, PglD inh -2.2, E-selectin induc -0.1, RAD54 branch 17.7, RAD52 inh 79.7* and DNA binder FP inactive.
For CN1CCN(c2nc(-c3ccccc3O)nc3ccccc23)CC1 the results were Ecoli rRNA inh -8.4, Xi reactivation 0.0, E-selectin induc -0.3, RAD52 inh 53.3* and DNA binder FP inactive.
For O=C(CNC1CCCC1)Nc1ccc(N2CCCCCC2)cc1 the results were Ecoli rRNA inh 0.0, Xi reactivation 0.1, RAD52 inh 78.3* and DNA binder FP inactive.
CN1CCN(c2ccc(Nc3ccnc4cc(Cl)ccc34)cc2)CC1 was read as Ecoli rRNA inh 7.4, Xi reactivation 0.0, PglD inh 7.1, RAD54 branch 52.7*, RAD52 inh 87.8* and DNA binder FP inactive.
`COc1cccc(C#Cc2cnc3c(c2)C(=O)N([C@@H](C)CO)C[C@H](C)[C@H](CN(C)C(=O)C2CCCCC2)O3)c1` gave Ecoli rRNA inh -5.5, Xi reactivation 0.0, PglD inh 0.2, E-selectin induc 0.1, RAD54 branch -3.2 and RAD52 inh -2.8.
Screening COc1cc2c(cc1O)C(c1cccs1)N(Cc1sc3ccccc3c1Cl)CC2 (stereo unspecified) returned PglD inh -0.2, RAD54 branch -1.8 and RAD52 inh 6.5.
For COCCCNC(=O)c1ccc2c(=O)n(Cc3ccc4c(c3)OCO4)c(=S)[nH]c2c1 the results were PglD inh 2.4 and RAD54 branch 0.4.
For O=C(O)c1c2c(nc3ccc(S(=O)(=O)N4CCC(C(=O)NC5CCCC5)CC4)cc13)CCCCC2 the results were Ecoli rRNA inh 6.8, Xi reactivation -0.1, PglD inh 1.1, E-selectin induc 1.3, RAD54 branch -9.6 and RAD52 inh -3.4.
For Cc1ccc(C(=O)NNc2c3ccccc3nc3ccccc23)cc1 the results were Ecoli rRNA inh -11.7, Xi reactivation 0.1, PglD inh -6.6, E-selectin induc 0.2, RAD54 branch 6.8 and RAD52 inh 0.4.
`C[C@@H]1CN([C@@H](C)CO)S(=O)(=O)c2ccc(C#CC3CC3)cc2O[C@@H]1CN(C)Cc1cccc(F)c1` gave Ecoli rRNA inh -5.4, Xi reactivation -0.9, PglD inh -0.7, E-selectin induc -0.2, RAD54 branch -4.2 and RAD52 inh -10.2.
Screening Cc1noc(C)c1S(=O)(=O)N(C)C[C@@H]1Oc2c(NS(C)(=O)=O)cccc2C(=O)N([C@@H](C)CO)C[C@H]1C returned Ecoli rRNA inh 0.9, Xi reactivation 0.3, E-selectin induc -4.9 and RAD52 inh 2.5.
For Cc1cc(N2CCN(C)CC2)nc2ccc(NC(=S)NCc3cccs3)cc12 the results were Ecoli rRNA inh -23.4*, Xi reactivation -0.1, PglD inh -3.2, RAD54 branch 38.4, RAD52 inh 63.4* and DNA binder FP inactive.
`CCCNc1nc2ccccc2n2c(C)nnc12` gave Ecoli rRNA inh 3.7, Xi reactivation 0.1, PglD inh -2.0, RAD54 branch -0.6, RAD52 inh 73.3* and DNA binder FP inactive.
Screening COc1ccc(CN(C)C[C@H]2OCCCC[C@@H](C)Oc3ccc(NC(=O)Nc4ccc(C(F)(F)F)cc4)cc3C(=O)N([C@H](C)CO)C[C@@H]2C)cc1 returned Ecoli rRNA inh -4.5, Xi reactivation 0.0, PglD inh -0.5, RAD54 branch -2.9 and RAD52 inh 43.3.
COc1ccc(/C=N/NC(=O)c2cc(OC)c(OC)c(OC)c2)cc1CN1CCc2cc(OC)c(OC)cc2C1C (stereo unspecified) was read as Ecoli rRNA inh -1.6, Xi reactivation 0.0, E-selectin induc 2.4, RAD52 inh 52.9* and DNA binder FP inactive.
For CCCNC(=O)Cc1ccc(N2C(=O)CSC2c2ccccc2)cc1 (stereo unspecified) the results were PglD inh -1.1, RAD54 branch -3.9 and RAD52 inh 8.6.
For CCCCCc1ccc(OCCCC[n+]2ccc(C)cc2)c(CCCCC)c1 the results were Ecoli rRNA inh -61.4, Xi reactivation 0.2, E-selectin induc -0.2, RAD52 inh 65.6* and DNA binder FP inactive.
`CC(C)NC(=O)N1CC(c2ccccc2)C(c2ccc(Cl)cc2)=N1` (stereo unspecified) gave Ecoli rRNA inh -26.6, Xi reactivation 0.0, PglD inh -6.4, E-selectin induc -1.9, RAD54 branch 2.6, RAD52 inh 97.5* and DNA binder FP inactive.
COCC(=O)N(C)C[C@@H]1Oc2ncc(Br)cc2C(=O)N([C@@H](C)CO)C[C@@H]1C was read as Ecoli rRNA inh 2.1, Xi reactivation -0.1, PglD inh -4.8, E-selectin induc 0.0 and RAD54 branch -1.0.
COC(=O)c1cc2c(c3c4cc(F)ccc4n(S(=O)(=O)c4ccc(C)cc4)c13)C(=O)N(Cc1ccccc1)C2 was read as Ecoli rRNA inh 6.0, Xi reactivation 0.4, E-selectin induc -0.3 and RAD52 inh -20.3.
Screening O=C(O)c1cc(-c2cccs2)nn1-c1ccccc1 returned Ecoli rRNA inh -10.0, Xi reactivation 0.3, PglD inh 3.3, E-selectin induc -2.4, RAD54 branch 7.9 and RAD52 inh -18.4.

Compound activity (PubChem BioAssay)
